Assay outcomes as filed in PubChem.
Shown are actives, neighbours in structure and some others; about 2.6% of the full set was active somewhere.
HCV core dimer: HCV core protein dimerization inhibition | 0.33% of 300,000 active | TR-FRET GST/Flag-core106 dimerization, 1536-well | inhibition, % at 5 µM | AID 1899;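 active = inhibition above the mean of all tested compounds plus 3 SD, set per screening campaign, cut at about 45% in these data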
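Material: GST/Flag-tagged HCV core106 proteins. Incubation: 4 h, 22.5 °C incubation. Read-out basis: inhibition (%) from 671 over 617 nm ratio. Measured by: TR-FRET, excitation 340 nm, emission 617 and 671 nm.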
rCAG binder: r(CAG) repeat RNA binding; TO-PRO-1 dye displacement fluorescence; 1.3% of 370,000 active; inhibition, % at 3 µM;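 active = inhibition above the plate cutoff, the mean of all test compounds on that plate plus 3 SD, cut at about 35% in these data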;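 also: 0% = DMSO alone and 100% = 100 µM mitoxantrone as full dye displacement; higher means more dye released from RNA so lower well fluorescence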
NadD inh: NadD (S. aureus) enzyme inhibition. purified NadD enzyme, colorimetric absorbance read-out. inhibition, % at 20 µM. 0.78% of 360,000 active; in the data active = inhibition above about 26%
ABHD5-PLIN5 inh: inhibitors of human ABHD5-perilipin-5 interaction | inhibition, % at 4 µM | Split G. princeps luciferase complementation, luminescence, 4 h | 0.78% of 360,000 active | Q00G26+Q8WTS1;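 active = inhibition above the mean inhibition across every tested compound plus 3 SD, cut at about 22% in these data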;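 also: 0% = DMSO only wells and the 100% control is not disclosed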
Target sequence (Q00G26 whole entry, looked up): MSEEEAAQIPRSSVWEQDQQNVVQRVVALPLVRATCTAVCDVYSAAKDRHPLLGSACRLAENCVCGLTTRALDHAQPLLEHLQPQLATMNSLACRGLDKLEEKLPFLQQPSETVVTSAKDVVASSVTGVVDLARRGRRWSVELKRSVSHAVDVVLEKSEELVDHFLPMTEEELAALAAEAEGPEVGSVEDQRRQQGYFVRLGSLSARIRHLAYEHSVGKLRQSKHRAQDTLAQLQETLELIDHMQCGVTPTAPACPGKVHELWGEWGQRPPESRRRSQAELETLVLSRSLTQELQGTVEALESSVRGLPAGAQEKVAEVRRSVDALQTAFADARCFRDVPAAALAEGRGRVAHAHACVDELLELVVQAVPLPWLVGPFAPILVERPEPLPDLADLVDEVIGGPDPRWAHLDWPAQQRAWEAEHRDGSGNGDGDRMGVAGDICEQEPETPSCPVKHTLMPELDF
Target sequence (Q8WTS1 whole entry, looked up): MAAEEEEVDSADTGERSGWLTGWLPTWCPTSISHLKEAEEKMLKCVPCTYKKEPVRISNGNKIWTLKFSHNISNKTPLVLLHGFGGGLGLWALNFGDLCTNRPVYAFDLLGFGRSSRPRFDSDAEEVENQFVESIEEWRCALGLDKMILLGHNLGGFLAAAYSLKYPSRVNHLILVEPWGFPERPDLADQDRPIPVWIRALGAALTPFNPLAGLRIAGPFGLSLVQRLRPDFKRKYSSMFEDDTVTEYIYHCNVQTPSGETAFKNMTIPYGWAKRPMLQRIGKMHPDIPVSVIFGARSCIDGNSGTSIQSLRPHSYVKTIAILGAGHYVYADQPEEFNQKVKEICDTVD
An asterisk follows results filed as active; i = inactive; . = not tested or not shown.

SMILES | HCV core dimer | rCAG binder | NadD inh | ABHD5-PLIN5 inh
CC1(c2ccccc2)CC(C)(C)N2C(=O)/C(=C3\SC(=S)NC3=O)c3cccc1c32 (centres undefined) | 2 | 5 | 35* | 4
Cc1ccc2nc(-c3ccc(Cl)cc3)c(Cc3cccc(F)c3)n2c1 | . | 5 | . | .
CC(C)(C)c1ccc(S(=O)(=O)NC(=O)C2(C)CCN2C(=O)C2CCCCC2)cc1 (centres undefined) | . | 21 | 5 | 11
Cc1ccccc1C(=O)N=c1c(C#N)cc2c(=O)n3cccc(C)c3nc2n1Cc1ccco1 | 24 | . | . | .
C[C@H](c1ccccc1)N1C[C@@H](COCc2ccccc2)Oc2cccc(F)c2S1(=O)=O | . | 0 | . | .
Cc1cccc(NC(=O)CN2C(=O)N/C(=C/c3cc(C)n(C(C)C)c3C)C2=O)c1 | 4 | 12 | 34* | -1
N#Cc1cc([N+](=O)[O-])ccc1Oc1cccc(/C=N/NC(=O)c2cccc(Cl)c2)c1 | 50* | . | 18 | 3
C/C=C/C=C\C(=O)Nc1cccc(C2=NOC3(C2)C[C@H](C(N)=O)N(C(=O)/C=C/C)C3)c1 (some centres undefined) | 48* | 13 | 1 | 2
N#CC1=C(N)OC2=C(CC/C2=C\c2ccccc2)C1c1ccccc1 (centres undefined) | 55* | -3 | 33* | 1
N#C/C(=C(/O)CSc1nnc(Cc2cccs2)n1C1CCCCC1)c1nc2ccccc2[nH]1 | 63* | 23 | 22 | 0
O=C(CSc1ncnc2scc(-c3ccc(Cl)cc3)c12)Nc1ccccc1-c1ccccc1 | . | 9 | . | .
CCOC(=O)C1=CCN(S(=O)(=O)c2ccccc2C)C1c1ccc(Br)cc1 (centres undefined) | . | -1 | -7 | 0
N#Cc1ccc2sn(-c3ccccc3)c(=O)c2c1 | . | 2 | 10 | 34*
CC(C)OC(=O)c1cc(-c2ccc(C=O)o2)ccc1Cl | 25 | 3 | -1 | -3
COC(=O)[C@@]12CCCCC3=C1N(CCC3)C(=O)[C@H]2CC(=O)N1CCN(C(=O)C2CC2)CC1 | . | 0 | . | .
CCOc1cccc2c1OC(c1cc(OC)c(OC)c(OC)c1)N1N=C(c3ccc(C)o3)CC21 (centres undefined) | 15 | . | 5 | 25*
COc1cc(N)ccc1Nc1c2ccccc2nc2ccccc12 | . | . | 35* | -3
O=C(NCc1ccc(Cl)c(Cl)c1)c1cc(C2CCCCN2C(=O)c2ccccn2)on1 (centres undefined) | . | -1 | 0 | -5
CCCCCN1CCCCC(NC(=O)c2cccc(F)c2)C1=O (centres undefined) | . | -3 | . | .
CCn1c(O)c(N=Nc2ccc(Cl)c(C(=O)O)c2)c2ccccc21 | -11 | 32 | -6 | 14
Cc1ccc(-c2nc3c(Cl)cc(C(F)(F)F)cn3c2Cc2ccsc2)cc1 | . | 55* | 8 | -6
Cc1ccc(C)n1-c1cc(S(=O)(=O)N2CCOCC2)ccc1N1CCCC1 | 19 | 11 | 35* | 8
COC(=O)CCCC1=CC2=CC(=O)C(C)(OC(=O)C3CCCC3)C(=O)C2=CO1 (centres undefined) | 64* | . | . | .
CC(C)CN1C(=O)C[C@]2(C(=O)N(C)c3ccc(NC(=O)C(F)(F)F)cc32)C1c1ccccc1 (some centres undefined) | . | -1 | . | .
COc1ccc(/C=C(/CC(=O)Nc2ccccc2)c2nc3ccccc3s2)cc1 | 58* | 18 | 12 | 9
SMILES | HCV core dimer | rCAG binder | NadD inh | ABHD5-PLIN5 inh
CCCCn1c(SCC(=O)c2ccc(OC)cc2OC)nc2cc(S(N)(=O)=O)ccc21 | 79* | 18 | 19 | -3
Cc1cc(C(=O)N/N=C2\CC(=O)c3ccccc32)c(C)n1-c1ccc(F)cc1 | 71* | 19 | 31* | 12
C=CCn1c(SCC(=O)c2ccc(F)cc2)nnc1-c1ccc(F)cc1 | . | -1 | . | .
O=C(COC(=O)c1ccc(NS(=O)(=O)c2cccs2)cc1)Nc1nc2c(F)c(F)c(F)cc2s1 | . | . | 50* | 4
C[C@H](CO)N1C[C@H](C)[C@H](CN(C)C(=O)Nc2cccc(F)c2)OCc2cnnn2CCCC1=O | . | 2 | . | .
CCOC(=O)C1=C[C@@H](CC)N(S(=O)(=O)c2ccc(C)cc2)[C@H]1c1ccccc1 | . | -2 | -8 | -6
CCCCNC(=O)c1sc(=S)n2c1[nH]c(=O)c1ccc(C(=O)NCCc3ccc(OC)c(OC)c3)cc12 | -10 | . | 22 | 6
CCCOc1ccc(C(=O)NNC(=S)NC(=O)c2ccccc2)cc1 | 9 | 28 | 1 | -6
Cc1cccc(OCC(=O)Nc2ccc(C(=O)Nc3ccccc3C(=O)O)cc2)c1C | 21 | 41* | 7 | -2
CN(C)CCn1c(=N)n(CC(O)c2ccc(Cl)c(Cl)c2)c2ccccc21 (centres undefined) | -11 | 6 | -4 | 23*
Cc1ccc(NC(=O)CN2C(=O)N/C(=C/c3cc(C)n(-c4ccc(C(=O)O)cc4)c3C)C2=O)cc1 | . | 37* | 11 | -6
Cc1cn([C@H]2C[C@H](O)[C@@H](CCC(=O)NCc3ccc(N(C)C)cc3)O2)c(=O)[nH]c1=O | . | 1 | 1 | -3
O=C1CN(C(=O)COc2ccc([N+](=O)[O-])cc2Cl)c2ccccc2N1 | . | 1 | 4 | -2
CCCCN1CC(COCc2ccccc2)Oc2cccc(Sc3ccc(OC)c(OC)c3)c2S1(=O)=O (centres undefined) | . | 10 | . | .
COC1=CC(=O)c2ccccc2C1=O | . | . | 3 | -11
COc1cccc(NS(=O)(=O)c2ccc3c(c2)CCCN3C(C)=O)c1 | -1 | -4 | -1 | 3
COc1ccccc1NCCC(=O)OCC(=O)NCc1ccco1 | 58* | 16 | 8 | -3
Cc1ccc2nc(SCC(=O)O)nc(C)c2c1 | 3 | 0 | 6 | 22*
O=C(C1=C[C@@H]2[C@H]3C(=O)N(c4cccc(Cl)c4)C(=O)[C@H]3[C@@H](C(=O)c3ccc(Cl)cc3)N2C=C1)c1ccccc1 | 43 | . | 57* | 8
CCC[C@@H](CN1CCC[C@H]1CN1C(N)=NC[C@@H]1Cc1ccccc1)N1C[C@@H]([C@H](C)CC)N(CCCC2CCCC2)C1=N | . | . | 17 | 32*
O=C(CSc1nnc(CNc2ccc(F)cc2)n1Cc1ccco1)NC1CC1 | -3 | 0 | 7 | 22*
c1ccc(SSc2ccccn2)nc1 | 0 | . | 5 | 35*
O=C(c1ccco1)N1CCN(C(=O)c2cc(-c3ccccn3)nc3ccc(Cl)cc23)CC1 | 76* | 4 | -10 | 3
CCCC[C@@]1(C2CCCC2)Cc2cc(OCC(=O)O)c(Cl)c(Cl)c2C1=O | -3 | 47* | 5 | -5
CCOC(=O)N1CCN(C(=O)C[C@@H]2C(=O)N(CCc3ccc(Cl)cc3)/C3=C/CCCCC[C@@]32C(=O)OCC)CC1 | . | 5 | . | .
Cc1ccc(NC(=O)CN2C(=O)N/C(=C/c3cccn3-c3ccc(C(=O)O)cc3)C2=O)cc1 | -35 | 56* | 14 | 20
NC(CSC(c1ccccc1)(c1ccccc1)c1cccc2ccccc12)C(=O)O (centres undefined) | . | . | 42* | -28
COc1ccc(OC)c(C2CC(=O)N3CN(c4cccc(Cl)c4C)CSC3=C2C#N)c1 (centres undefined) | -3 | 21 | 32* | -17
Cc1cc(NC(=O)c2ccc(S(=O)(=O)N3CCc4ccccc43)cc2)no1 | 72* | 12 | 20 | -13
CN[C@H]1C[C@@H](c2ccccc2Br)N(C(C)=O)C[C@H]1CO | . | 1 | . | .
